{"source": "ChEMBL document CHEMBL2202972", "about": "“Synthesis and biological evaluation of 2-substituted-4-(3',4',5'-trimethoxyphenyl)-5-aryl thiazoles as anticancer agents” (Bioorg Med Chem, 2012)", "key": {"LoVo": {"system": "LoVo", "test": "Resistance ratio of IC50 for human doxorubicin-resistant LoVo/DX cells overexpressing P-glycoprotein to IC50 for human LoVo cells", "format": "functional"}, "HeLa [1]": {"system": "HeLa", "test": "Downregulation of Mcl-1 expression in human HeLa cells at 250 to 500 nM after 24 hrs by Western blot analysis", "format": "functional, cell-based", "summary_of_the_method": "(§1)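 HeLa cells treated for 24 or 48 h, washed twice with ice-cold PBS and lysed on ice 30 min; lysates spun at 15000 ×g, 4 °C. Protein (20 μg) resolved by SDS–PAGE on 7.5–15% gels and blotted to PVDF. Specific primary antibodies for 2 h at room temperature, then peroxidase secondary for 60 min, ECL detection. Membranes stripped and reprobed for β-actin as loading control.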"}, "HeLa [2]": {"system": "HeLa", "test": "Downregulation of Bcl-2 expression in human HeLa cells at 250 to 500 nM after 24 to 48 hrs by Western blot analysis", "format": "functional, cell-based", "summary_of_the_method": "as §1"}, "HeLa [3]": {"system": "HeLa", "test": "Induction of apoptosis in human HeLa cells assessed as appearance of cleaved caspase-8 protein at 250 to 500 nM after 24 to 48 hrs by Western blot analysis", "format": "functional, cell-based", "summary_of_the_method": "as §1"}, "HeLa [4]": {"system": "HeLa", "test": "Induction of apoptosis in human HeLa cells assessed as ROS production", "format": "functional, cell-based"}, "HeLa [5]": {"system": "HeLa", "test": "Induction of apoptosis in human HeLa cells assessed as mitochondrial polarization", "format": "functional, cell-based"}, "HeLa [6]": {"system": "HeLa", "test": "Induction of apoptosis in human HeLa cells assessed as effect on caspase-9 activation at 250 to 500 nM after 24 to 48 hrs by Western blot analysis", "format": "functional, cell-based", "summary_of_the_method": "as §1"}, "HeLa [7]": {"system": "HeLa", "test": "Induction of apoptosis in human HeLa cells assessed as caspase-3 activation at 250 to 500 nM after 24 to 48 hrs by Western blot analysis", "format": "functional, cell-based", "summary_of_the_method": "as §1"}, "HeLa [8]": {"system": "HeLa", "test": "Downregulation of cyclin B expression in human HeLa cells at 250 to 500 nM after 48 hrs by Western blot analysis", "format": "functional, cell-based", "summary_of_the_method": "as §1"}, "HeLa [9]": {"system": "HeLa", "test": "Effect on cyclin B expression in human HeLa cells at 250 to 500 nM after 24 hrs by Western blot analysis", "format": "functional, cell-based", "summary_of_the_method": "as §1"}, "[10]": {"target": "T1, M-phase inducer phosphatase 3 (Homo sapiens) (UniProt P30307)", "T1 sequence (whole entry)": "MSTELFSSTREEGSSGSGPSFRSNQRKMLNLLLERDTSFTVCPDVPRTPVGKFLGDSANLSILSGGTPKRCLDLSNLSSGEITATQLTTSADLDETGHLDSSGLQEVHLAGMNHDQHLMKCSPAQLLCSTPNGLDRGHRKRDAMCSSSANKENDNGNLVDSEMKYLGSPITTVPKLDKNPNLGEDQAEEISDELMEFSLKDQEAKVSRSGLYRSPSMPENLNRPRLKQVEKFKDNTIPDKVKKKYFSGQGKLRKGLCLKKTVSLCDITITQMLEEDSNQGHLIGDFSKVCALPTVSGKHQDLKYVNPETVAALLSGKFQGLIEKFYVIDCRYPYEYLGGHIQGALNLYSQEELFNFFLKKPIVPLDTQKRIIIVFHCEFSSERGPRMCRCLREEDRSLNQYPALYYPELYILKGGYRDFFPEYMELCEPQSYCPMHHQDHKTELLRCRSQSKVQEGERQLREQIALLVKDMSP", "test": "Induction of cdc25C phosphorylation in human HeLa cells at 250 to 500 nM after 24 to 48 hrs by Western blot analysis", "format": "cell-based", "summary_of_the_method": "as §1"}, "Jurkat [11]": {"system": "Jurkat", "test": "Cell cycle arrest in human Jurkat cells assessed as decrease in accumulation of cells at G1 phase after 24 hrs by propidium iodide staining based flow cytometric analysis", "format": "functional", "summary_of_the_method": "(§2)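 HeLa or Jurkat cells (5 × 10⁵, exponential growth) treated 24 h with 31–500 nM compound. Cells fixed in ice-cold 70% ethanol, treated with lysis buffer containing RNase A and 0.1% Triton X-100, then stained with propidium iodide. DNA content measured by flow cytometry to give phase distribution. Mean ± SEM of three independent experiments.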"}, "Jurkat [12]": {"system": "Jurkat", "test": "Cell cycle arrest in human Jurkat cells assessed as accumulation of cells at G2/M phase after 24 hrs by propidium iodide staining based flow cytometric analysis", "format": "functional", "summary_of_the_method": "as §2"}, "HeLa [13]": {"system": "HeLa", "test": "Cell cycle arrest in human HeLa cells assessed as decrease in accumulation of cells at G1 phase after 24 hrs by propidium iodide staining based flow cytometric analysis", "format": "functional", "summary_of_the_method": "as §2"}, "HeLa [14]": {"system": "HeLa", "test": "Cell cycle arrest in human HeLa cells assessed as decrease in accumulation of cells at S phase after 24 hrs by propidium iodide staining based flow cytometric analysis", "format": "functional", "summary_of_the_method": "as §2"}, "HeLa [15]": {"system": "HeLa", "test": "Cell cycle arrest in human HeLa cells assessed as accumulation of cells at G2/M phase after 24 hrs by propidium iodide staining based flow cytometric analysis", "format": "functional", "summary_of_the_method": "as §2"}, "[16]": {"test": "Inhibition of bovine brain tubulin polymerization preincubated for 15 mins by turbidimetric analysis", "design": "species or system Bos taurus", "summary_of_the_method": "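Bovine brain tubulin (10 μM) in glutamate buffer preincubated with varying compound concentrations for 15 min at 30 °C, then chilled to 0 °C. GTP 0.4 mM added and mixtures warmed to 30 °C in a spectrophotometer; assembly followed by turbidity at 350 nm.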"}, "[17]": {"test": "Antiproliferative activity against human taxol-resistant A549-T12 cells expressing tubulin mutant gene after 72 hrs by MTT assay", "format": "functional, cell-based", "settings": "A549, 72 h", "summary_of_the_method": "(§3)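 Resistant sublines cultured under selection: LoVo^Doxo (doxorubicin-resistant LoVo subclone) in complete Ham's F12 with doxorubicin 0.1 μg/mL; A549-T12 in complete DMEM with taxol 12 nM. Seeded at 8 × 10³ per well, 18 h preincubation, then 72 h compound exposure at 37 °C. MTT read-out.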"}, "CCRF-CEM": {"system": "CCRF-CEM", "test": "Antiproliferative activity against human CEM cells after 72 hrs by MTT assay", "format": "functional, cell-based"}, "[18]": {"test": "Antiproliferative activity against human doxorubicin-resistant LoVo/DX cells overexpressing P-glycoprotein after 72 hrs by MTT assay", "format": "functional, cell-based", "summary_of_the_method": "as §3"}, "[19]": {"test": "Growth inhibition of human resting PBL after 72 hrs by MTT assay", "format": "cell-based", "settings": "resting peripheral blood lymphocytes (PBL)"}, "PBL": {"system": "PBL", "test": "Growth inhibition of PHA-stimulated human PBL after 72 hrs by MTT assay", "format": "functional"}, "HL-60 [20]": {"system": "HL-60", "test": "Ratio of compound IC50 to CA-4 IC50 for human HL60 cells after 72 hrs by MTT assay", "format": "functional"}, "HeLa [21]": {"system": "HeLa", "test": "Ratio of compound IC50 to CA-4 IC50 for human HeLa cells after 72 hrs by MTT assay", "format": "functional"}, "MCF7 [22]": {"system": "MCF7", "test": "Ratio of CA-4 IC50 to compound IC50 for human MCF7 cells after 72 hrs by MTT assay", "format": "functional"}, "HT-29 [23]": {"system": "HT-29", "test": "Ratio of CA-4 IC50 to compound IC50 for human HT-29 cells after 72 hrs by MTT assay", "format": "functional"}, "HT-29 [24]": {"system": "HT-29", "test": "Antiproliferative activity against human HT-29 cells after 72 hrs by MTT assay", "format": "functional, cell-based", "settings": "HT-29, 72 h"}, "MCF7 [25]": {"system": "MCF7", "test": "Antiproliferative activity against human MCF7 cells after 72 hrs by MTT assay", "format": "functional, cell-based", "settings": "MCF7, 72 h"}, "HL-60 [26]": {"system": "HL-60", "test": "Antiproliferative activity against human HL60 cells after 72 hrs by MTT assay", "format": "functional, cell-based", "settings": "HL-60, 72 h"}, "A549": {"system": "A549", "test": "Antiproliferative activity against human A549 cells after 72 hrs by MTT assay", "format": "functional, cell-based", "settings": "A549, 72 h"}, "HeLa [27]": {"system": "HeLa", "test": "Antiproliferative activity against human HeLa cells after 72 hrs by MTT assay", "format": "functional, cell-based"}, "HeLa [28]": {"system": "HeLa", "test": "Induction of survivin phosphorylation at Thr34 in human HeLa cells at 250 to 500 nM after 24 to 48 hrs by Western blot analysis"}}, "note": "Calls of active or inactive are those of the source. The rule behind the calls is not given here.", "data": [{"compound": "CCOc1ccc(-c2sc(NC)nc2-c2cc(OC)c(OC)c(OC)c2)cc1", "values": [{"measurement": "Ratio IC50", "setting": "LoVo", "result": 0.5}, {"measurement": "Activity", "setting": "HeLa [1]", "result": "Active"}, {"measurement": "Activity", "setting": "HeLa [2]", "result": "Active"}, {"measurement": "Activity", "setting": "HeLa [3]", "result": "Active"}, {"measurement": "Activity", "setting": "HeLa [4]", "result": "Active"}, {"measurement": "Activity", "setting": "HeLa [5]", "result": "Active"}, {"measurement": "Activity", "setting": "HeLa [6]", "result": "inactive"}, {"measurement": "Activity", "setting": "HeLa [7]", "result": "Active"}, {"measurement": "Activity", "setting": "HeLa [8]", "result": "Active"}, {"measurement": "Activity", "setting": "HeLa [9]", "result": "inactive"}, {"measurement": "Activity", "setting": "[10]", "result": "Active"}, {"measurement": "Activity", "setting": "Jurkat [11]", "result": "Dose-dependent effect"}, {"measurement": "Activity", "setting": "Jurkat [12]", "result": "Dose-dependent effect"}, {"measurement": "Activity", "setting": "HeLa [13]", "result": "Dose-dependent effect"}, {"measurement": "Activity", "setting": "HeLa [14]", "result": "Dose-dependent effect"}, {"measurement": "Activity", "setting": "HeLa [15]", "result": "Dose-dependent effect"}, {"measurement": "IC50", "setting": "[16]", "result": 0.89, "unit": "µM"}, {"measurement": "IC50", "setting": "[17]", "result": 0.0215, "unit": "µM"}, {"measurement": "IC50", "setting": "CCRF-CEM", "result": 0.0008, "unit": "µM"}, {"measurement": "IC50", "setting": "[18]", "result": 0.0145, "unit": "µM"}, {"measurement": "GI50 at 72 h", "setting": "[19]", "result": 0.443, "unit": "µM"}, {"measurement": "GI50", "setting": "PBL", "result": 0.12, "unit": "µM"}, {"measurement": "Ratio IC50", "setting": "HL-60 [20]", "result": 2}, {"measurement": "Ratio IC50", "setting": "HeLa [21]", "result": 2}, {"measurement": "Ratio IC50", "setting": "MCF7 [22]", "result": 15}, {"measurement": "Ratio IC50", "setting": "HT-29 [23]", "result": 1000}, {"measurement": "IC50", "setting": "HT-29 [24]", "result": 0.0032, "unit": "µM"}, {"measurement": "IC50", "setting": "MCF7 [25]", "result": 0.0245, "unit": "µM"}, {"measurement": "IC50", "setting": "HL-60 [26]", "result": 0.0018, "unit": "µM"}, {"measurement": "IC50", "setting": "A549", "result": 0.0386, "unit": "µM"}, {"measurement": "IC50", "setting": "HeLa [27]", "result": 0.0132, "unit": "µM"}, {"measurement": "Activity", "setting": "HeLa [28]", "result": "Active"}]}]}
